From BindingDB's records for doi:10.1016/j.ejmech.2011.10.026 (National Cheng Kung University, 2012) come the findings set out here.

Molecules are shown by their SMILES.

The assay concerns the target T1, Nitric oxide synthase, inducible (Mus musculus, UniProt P29477).
T1 sequence (P29477 whole entry): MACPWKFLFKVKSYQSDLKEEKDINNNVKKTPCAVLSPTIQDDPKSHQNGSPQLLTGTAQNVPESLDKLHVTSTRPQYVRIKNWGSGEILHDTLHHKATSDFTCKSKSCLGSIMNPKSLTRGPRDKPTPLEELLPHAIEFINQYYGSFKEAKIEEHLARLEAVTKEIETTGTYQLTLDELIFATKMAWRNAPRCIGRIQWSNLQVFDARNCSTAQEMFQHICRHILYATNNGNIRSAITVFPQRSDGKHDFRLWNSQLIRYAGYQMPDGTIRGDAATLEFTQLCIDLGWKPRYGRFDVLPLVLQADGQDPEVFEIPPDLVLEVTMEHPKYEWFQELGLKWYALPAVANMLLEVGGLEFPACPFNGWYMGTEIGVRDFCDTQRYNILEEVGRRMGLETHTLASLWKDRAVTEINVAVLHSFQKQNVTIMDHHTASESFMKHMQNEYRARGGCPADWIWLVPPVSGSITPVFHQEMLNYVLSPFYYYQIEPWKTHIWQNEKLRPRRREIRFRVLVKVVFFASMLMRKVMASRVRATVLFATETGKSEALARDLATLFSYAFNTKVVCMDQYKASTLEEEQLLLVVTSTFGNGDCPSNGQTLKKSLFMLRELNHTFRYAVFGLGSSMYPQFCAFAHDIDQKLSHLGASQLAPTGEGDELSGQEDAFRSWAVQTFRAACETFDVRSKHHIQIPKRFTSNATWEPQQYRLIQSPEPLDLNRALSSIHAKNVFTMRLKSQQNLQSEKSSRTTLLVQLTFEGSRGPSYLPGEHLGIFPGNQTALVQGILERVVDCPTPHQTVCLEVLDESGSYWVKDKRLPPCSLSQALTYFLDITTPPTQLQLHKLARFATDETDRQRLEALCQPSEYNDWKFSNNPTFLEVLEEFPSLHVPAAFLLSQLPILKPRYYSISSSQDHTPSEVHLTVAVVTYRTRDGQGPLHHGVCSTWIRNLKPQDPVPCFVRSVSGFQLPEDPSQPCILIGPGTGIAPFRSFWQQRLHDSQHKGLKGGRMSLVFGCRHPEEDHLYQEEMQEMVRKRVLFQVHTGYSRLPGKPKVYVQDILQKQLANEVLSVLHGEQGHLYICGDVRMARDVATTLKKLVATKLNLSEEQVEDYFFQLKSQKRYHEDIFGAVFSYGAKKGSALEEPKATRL
Put plainly: Inhibition of iNOS-mediated nitric oxide production in LPS-stimulated mouse BV2 cells measured after 24 hrs of post-stimulation by Griess reaction method. Summed up: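 Murine BV2 microglia in DMEM with 5% FBS were given compound at 1–50 µM and stimulated with LPS 0.5 µg/mL. Nitrite accumulated in the medium was measured by Griess reagent 24 h after stimulation. IC50 given as mean ± SEM of three experiments on different days using cells from different passages.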
On the technique in general: Griess reagent forms a coloured azo dye with nitrite.
Broadly, the IC50 is the midpoint of a concentration-inhibition curve. Read a high IC50 as a need for much substance. `COc1cccc(/C=C/C(=O)c2cc(C(=O)/C=C/c3cccc(OC)c3)c(O)cc2O)c1` returned an IC50 of 8.09 µM.
`CC(=O)c1cc(C(=O)C=Cc2ccc3c(c2)OCO3)c(O)cc1O` showed an IC50 of 17.7 µM.
Regarding `O=C(/C=C/c1ccco1)c1cc(C(=O)/C=C/c2ccco2)c(O)cc1O`, it took 4 µM to reach half-maximal inhibition (IC50).
The value for `COc1ccc(/C=C/C(=O)c2cc(C(=O)/C=C/c3ccc(OC)cc3)c(O)cc2O)cc1` was 25.7 µM; that for `O=C(/C=C/c1ccccc1)c1cc(C(=O)/C=C/c2ccccc2)c(O)cc1O` was 5.44 µM; that for `Cc1ccsc1/C=C/C(=O)c1cc(C(=O)/C=C/c2sccc2C)c(O)cc1O` was 43.3 µM.
`COc1cccc(/C=C/C(=O)c2cc(C(=O)/C=C/c3cccc(OC)c3OC)c(O)cc2O)c1OC` showed an IC50 of 1.82 µM.
As to `COc1ccc(OC)c(/C=C/C(=O)c2cc(C(=O)/C=C/c3cc(OC)ccc3OC)c(O)cc2O)c1`, the IC50 turned out to be 23.3 µM. This IC50 lies about 13-fold higher than the previous one.
As to `Cc1ccc(/C=C/C(=O)c2cc(C(=O)/C=C/c3ccc(C)o3)c(O)cc2O)o1`, half-maximal inhibition (IC50) was put at 36.3 µM.
Turning to `COc1ccc(/C=C/C(=O)c2cc(C(=O)/C=C/c3ccc(OC)c(OC)c3OC)c(O)cc2O)c(OC)c1OC`, the IC50 was 7.04 µM.
Compound `COc1ccc(/C=C/C(=O)c2cc(C(=O)/C=C/c3ccc(OC)c(OC)c3)c(O)cc2O)cc1OC` yielded a half-maximal inhibitory concentration (IC50) of 0.95 µM.
Compound `O=C(/C=C/c1ccccn1)c1cc(C(=O)/C=C/c2ccccn2)c(O)cc1O` had an IC50 of 8.65 µM.
